The values below come from ChEMBL document CHEMBL4145675, “2-Phenylquinoline S. aureus NorA Efflux Pump Inhibitors: Evaluation of the Importance of Methoxy Group Introduction” (J Med Chem, 2018).

Series [1] addresses T1, Quinolone resistance protein NorA (Staphylococcus aureus) (UniProt P0A0J7).
T1 sequence (whole entry): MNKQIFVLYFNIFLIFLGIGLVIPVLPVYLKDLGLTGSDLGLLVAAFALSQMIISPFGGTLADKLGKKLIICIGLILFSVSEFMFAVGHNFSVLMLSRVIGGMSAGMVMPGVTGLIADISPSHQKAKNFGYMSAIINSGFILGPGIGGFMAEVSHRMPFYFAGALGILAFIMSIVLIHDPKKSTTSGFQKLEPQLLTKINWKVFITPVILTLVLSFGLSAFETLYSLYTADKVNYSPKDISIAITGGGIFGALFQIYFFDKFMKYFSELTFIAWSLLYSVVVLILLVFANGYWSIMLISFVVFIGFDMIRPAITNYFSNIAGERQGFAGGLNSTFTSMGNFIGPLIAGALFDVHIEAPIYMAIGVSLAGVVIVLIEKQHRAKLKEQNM
The experiment in a line: Inhibition of NorA in Staphylococcus aureus SA-1199B expressing GrlA A116E mutant assessed as reduction in EtBr efflux at 50 uM incubated for 5 mins by fluorescence based assay. In outline: (§1)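 Cells were grown overnight in cation-supplemented Mueller-Hinton broth at 35 °C and subcultured to OD600 0.7–0.8. They were loaded at OD600 0.8 with 25 µM EtBr plus 100 µM CCCP (final) for 20 min at room temperature. Cells were then resuspended in fresh broth with or without compound, 50 µM for the single-point screen or a concentration series for IC50. Fluorescence (ex 485/em 645 nm) was read for 5 min. Inhibition was calculated from the fluorescence decrease versus untreated cells. Biological triplicate, each run twice.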

For series [2], the target named is Quinolone resistance protein NorA (Staphylococcus aureus, UniProt P0A0J7, A116E). Nature of the series: Inhibition of NorA in Staphylococcus aureus SA-1199B expressing GrlA A116E mutant assessed as reduction in EtBr efflux incubated for 5 mins by fluorescence based assay. In outline: as §1
For series [3], the system named is Staphylococcus aureus. Nature of the series: Antimicrobial activity against Staphylococcus aureus SA-1199B expressing wild type norA and co-expressing GrlA A116E mutant by microdilution method. The series is classed as organism-based. The following applies: in vivo. In short, it runs like this: (§2)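 CLSI broth microdilution MIC of the compound alone. Strains: SA-K1902 (norA deleted), SA-K2378 (SA-K1902 carrying norA plus its promoter on multicopy plasmid pCU1), SA-1199B (norA overexpressing, GrlA A116E).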
(Broth dilution looks for growth in wells or tubes with falling amounts of substance.)

Series [4] deals with T1, Quinolone resistance protein NorA (Staphylococcus aureus). Nature of the series: Inhibition of NorA in Staphylococcus aureus SA-1199B expressing GrlA A116E mutant assessed as minimal potentiating drug concentration causing 8 fold reduction in ciprofloxacin MIC by microdilution method based Checkerboard assay.
Series [5] deals with Staphylococcus aureus. Nature of the series: Synergistic potentiation of ciprofloxacin-induced antimicrobial activity against wild type Staphylococcus aureus ATCC 25923 at 0.78 to 100 ug/ml by microdilution method based Checkerboard assay. The series is classed as functional, organism-based.
Series [6] concerns Staphylococcus aureus. The experiment in a line: Synergistic potentiation of ciprofloxacin-induced antimicrobial activity against Staphylococcus aureus SA-1199 at 0.78 to 100 ug/ml by microdilution method based Checkerboard assay. It counts as functional, organism-based.
The target of series [7] is T1, Quinolone resistance protein NorA (Staphylococcus aureus). The experiment in a line: Inhibition of NorA in Staphylococcus aureus SA-1199B expressing GrlA A116E mutant assessed as synergistic potentiation of ciprofloxacin-induced antimicrobial activity at 0.78 to 100 ug/ml by microdilution method based Checkerboard assay.
Series [8] has the same target. The experiment in a line: Inhibition of NorA in Staphylococcus aureus SA-1199B expressing GrlA A116E mutant assessed as synergistic potentiation of ciprofloxacin-induced antimicrobial activity at 0.78 ug/ml by microdilution method based Checkerboard assay.
Series [9] shares this target. The experiment in a line: Inhibition of NorA in Staphylococcus aureus SA-K2378 assessed as synergistic potentiation of ciprofloxacin-induced antimicrobial activity at 0.78 to 100 ug/ml by microdilution method based Checkerboard assay.
Series [10] has as its system Staphylococcus aureus. The experiment in a line: Synergistic potentiation of ciprofloxacin-induced antimicrobial activity against norA deleted Staphylococcus aureus SA-K1902 at 0.78 to 100 ug/ml by microdilution method based Checkerboard assay. The series is classed as functional, organism-based.
Series [11] concerns the target T1, Quinolone resistance protein NorA (Staphylococcus aureus). The experiment in a line: Inhibition of NorA in Staphylococcus aureus SA-K2378 assessed as synergistic potentiation of ciprofloxacin-induced antimicrobial activity at 0.78 ug/ml by microdilution method based Checkerboard assay.
Series [12] is described as follows: Cytotoxicity in human HepG2 cells assessed as reduction in cell viability incubated for 24 hrs by ATP bioluminescence assay. It counts as cell-based. In short, it runs like this:
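Cells were grown to confluence overnight in RPMI 1640 with 10% heat-inactivated fetal calf serum, penicillin and streptomycin. Monolayers were exposed for 24 h at 37 °C to scalar concentrations (0-250 µg/mL). Viability was read by ATP bioluminescence, each concentration in triplicate. CC50 is the concentration reducing cell number by 50% versus untreated controls.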

For series [13], the system named is Staphylococcus aureus. The experiment in a line: Antimicrobial activity against Staphylococcus aureus ATCC 25923 by microdilution method. The series is classed as organism-based. Particulars: in vivo. In outline: (§3)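 Broth microdilution MIC per CLSI guidelines. ATCC 25923 is norA wild-type. SA-1199B overexpresses norA and carries an A116E GrlA substitution.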

In series [14] the test system is Staphylococcus aureus. Nature of the series: Antimicrobial activity against Staphylococcus aureus SA-1199B expressing wild type norA by microdilution method. It counts as organism-based. Particulars: in vivo. In short, it runs like this:
as §3

Series [15] deals with Staphylococcus aureus. Nature of the series: Antimicrobial activity against NorA deficient Staphylococcus aureus SA-K1902 by microdilution method. The series is classed as organism-based. Particulars: in vivo. In short, it runs like this: as §2
Series [16] concerns Staphylococcus aureus. The experiment in a line: Antimicrobial activity against mepA deficient Staphylococcus aureus SA-K2885 by microdilution method. It counts as organism-based. The following applies: in vivo. In short, it runs like this:
(§4)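 CLSI broth microdilution MIC of the compound alone in norA-deleted strains. SA-K2885 carries empty pALC2073 and SA-K2886 carries pALC2073-mepA (xyl/tetO promoter). 0.05 µg/mL tetracycline was present throughout to induce.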

Series [17] deals with Staphylococcus aureus. The experiment in a line: Antimicrobial activity against mepA overexpressing Staphylococcus aureus SA-K2886 by microdilution method. The series is classed as organism-based. The following applies: in vivo. In outline: as §4
Series [18] deals with Staphylococcus aureus. Nature of the series: Antimicrobial activity against NorA overexpressing Staphylococcus aureus SA-K2378 by microdilution method. The series is classed as organism-based. The following applies: in vivo. In outline: as §2

For orientation: inhibition means the percentage by which the read-out fell short of the control. A word on the pIC50: it is the negative decadic logarithm of the IC50, by convention in mol/L. As usually defined, the CC50 is the concentration giving 50% cytotoxicity.

pIC50: −log10 of the molar value. ≈ marks a conversion by molar mass, not a printed value. Calls of active or inactive are those of the source. The rule behind the calls is not given here.

For `CCCOc1ccc(-c2cc(OCCN(CC)CC)c3ccc(OC)cc3n2)cc1`, the inhibition in series [1] was 100%. Besides, the pIC50 in series [2] was 5.33. In addition, the MIC in the series on Staphylococcus aureus [3] is greater than 245 µM; in the series with Staphylococcus aureus [13], 50 µg/mL (≈ 122 µM); in the series on Staphylococcus aureus [14], greater than 100 µg/mL; in the series on Staphylococcus aureus [15], 25 µg/mL (≈ 61.2 µM). The Activity in series [4] worked out at 6.25 µg/mL. The “synergistic potentiation of ciprofloxacin activity” value (from here on “synergistic potentiation”) in the series on Staphylococcus aureus [5] was “Active”. Also, the inhibition entry (with Staphylococcus aureus [6]; in series [7]; in [8]; in series [9]) was “Active” throughout. The result in the series on Staphylococcus aureus [10] was inactive. Moreover, the fold change (FC) in [11] stood at 16. Moreover, the CC50 at 24 h in [12] was determined as 7.7 µg/mL (≈ 18.8 µM).

`CCCOc1ccc(-c2cc(OCCN3CCc4cc(OC)c(OC)cc4C3)c3c(OC)cc(OC)cc3n2)cc1`: the inhibition in series [1] worked out at 86.5%. Moreover, in series [2], the pIC50 is 5.80. Besides, the MIC against Staphylococcus aureus [3] came out at 179 µM (≈ 100 µg/mL); against Staphylococcus aureus [13], 100 µg/mL (≈ 179 µM); with Staphylococcus aureus [14], 100 µg/mL (≈ 179 µM). Besides, the Activity in series [4] was less than 100 µg/mL. Further, the “synergistic potentiation” value with Staphylococcus aureus [5] is “Active”. For the same compound, the inhibition result (in the series on Staphylococcus aureus [6]; in [7]; in series [8]; in series [9]) was “Active” in each case. Moreover, the outcome in the series with Staphylococcus aureus [10] was inactive.

With `CCCOc1ccc(-c2cc(OCCN3CCc4cc(OC)c(OC)cc4C3)c3cc(OC)cc(OC)c3n2)cc1`, the inhibition in [1] turned out to be 86.7%. Also, in series [2], the pIC50 is 5.42. For the same compound, the MIC in the series with Staphylococcus aureus [3] amounted to 45 µM (≈ 25.1 µg/mL); in the series with Staphylococcus aureus [13], 25 µg/mL (≈ 44.7 µM); in the series with Staphylococcus aureus [14], 25 µg/mL (≈ 44.7 µM); against Staphylococcus aureus [15], 25 µg/mL (≈ 44.7 µM). Moreover, the Activity in series [4] was found to be 3.13 µg/mL. Also, the “synergistic potentiation” value with Staphylococcus aureus [5] is “Active”. Moreover, the inhibition result (with Staphylococcus aureus [6]; in [7]; in series [8]; in series [9]) was “Active” each time. The result in the series with Staphylococcus aureus [10] was inactive. For the same compound, the fold change (FC) in series [11] is 8.

Take `CC[n+]1c(-c2ccccc2)c2cc(N)ccc2c2ccc(N)cc21.[Br-]` [HOMIDIUM BROMIDE]: the values for the MIC with Staphylococcus aureus [16] and against Staphylococcus aureus [17] were 0.63 µg/mL and 25 µg/mL, respectively.

In the case of `CCCOc1ccc(-c2cc(OCCN3CCCCC3)c3ccc(OC)cc3n2)cc1`, the inhibition in series [1] worked out at 100%. Further, in [2], the pIC50 is 5.40. Moreover, the results for the MIC against Staphylococcus aureus [3], in the series with Staphylococcus aureus [13] and in the series on Staphylococcus aureus [14] were 238 µM (≈ 100 µg/mL), 50 µg/mL (≈ 119 µM) and greater than 100 µg/mL, respectively. Moreover, the Activity in [4] was 3.13 µg/mL. Besides, the “synergistic potentiation” value with Staphylococcus aureus [5] was “Active”. Besides, the inhibition entry (with Staphylococcus aureus [6]; in series [7]) was “Active” in each case. Moreover, the CC50 at 24 h in series [12] came out at 71.5 µg/mL (≈ 170 µM).

Turning to `CCCOc1ccc(-c2cc(OCCN(CC)CC)c3cc(OC)ccc3n2)cc1`, the inhibition in series [1] came to 99%. Also, the pIC50 in series [2] was 5.33. The results for the MIC against Staphylococcus aureus [3], against Staphylococcus aureus [13] and against Staphylococcus aureus [14] were 122 µM (≈ 49.8 µg/mL), 50 µg/mL (≈ 122 µM) and 50 µg/mL (≈ 122 µM), respectively. The Activity in [4] is 6.25 µg/mL. For the same compound, the “synergistic potentiation” value in the series with Staphylococcus aureus [5] is “Active”. Also, the inhibition entry (in the series on Staphylococcus aureus [6]; in series [7]) was “Active” each time. Besides, the CC50 at 24 h in [12] was found to be 5 µg/mL (≈ 12.2 µM).

With `O=C(O)c1cn(C2CC2)c2cc(N3CCNCC3)c(F)cc2c1=O` [CIPROFLOXACIN], the CC50 at 24 h in series [12] came out at 139 µg/mL (≈ 418 µM). Besides, the MIC is 0.31 µg/mL (≈ 0.936 µM) with Staphylococcus aureus [13], 0.63 µg/mL (≈ 1.9 µM) in the series on Staphylococcus aureus [14], 0.31 µg/mL (≈ 0.936 µM) against Staphylococcus aureus [15] and 2.5 µg/mL (≈ 7.54 µM) with Staphylococcus aureus [18].
